Tests used:
Rattus norvegicus [1] = species on record: Rattus norvegicus; assay: Percent change in total cholesterol in cholic acid (0.5%)-cholesterol (1.5%)-peanut oil (5.5%)-fed rats; type: functional
Summary of the method: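 Acute screen: rats given a single gavage dose, 50 mg/kg standard unless noted, suspended in carboxymethylcellulose plus Tween-20 in water, then a single high-fat, high-cholesterol meal (0.5% cholic acid, 1.5% cholesterol, 5.5% peanut oil). Overnight rise in plasma total cholesterol measured as % change versus control. Stomachs checked for food. ANOVA with Fisher's multiple range test, p<0.05.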

[2] = target: T1, Sterol O-acyltransferase 1 (Rattus norvegicus, UniProt O70536); assay: In vitro inhibition of rat intestinal acyl coenzyme A:cholesterol acyltransferase using [1-14C]oleolyl-CoA
T1 sequence (O70536 whole entry): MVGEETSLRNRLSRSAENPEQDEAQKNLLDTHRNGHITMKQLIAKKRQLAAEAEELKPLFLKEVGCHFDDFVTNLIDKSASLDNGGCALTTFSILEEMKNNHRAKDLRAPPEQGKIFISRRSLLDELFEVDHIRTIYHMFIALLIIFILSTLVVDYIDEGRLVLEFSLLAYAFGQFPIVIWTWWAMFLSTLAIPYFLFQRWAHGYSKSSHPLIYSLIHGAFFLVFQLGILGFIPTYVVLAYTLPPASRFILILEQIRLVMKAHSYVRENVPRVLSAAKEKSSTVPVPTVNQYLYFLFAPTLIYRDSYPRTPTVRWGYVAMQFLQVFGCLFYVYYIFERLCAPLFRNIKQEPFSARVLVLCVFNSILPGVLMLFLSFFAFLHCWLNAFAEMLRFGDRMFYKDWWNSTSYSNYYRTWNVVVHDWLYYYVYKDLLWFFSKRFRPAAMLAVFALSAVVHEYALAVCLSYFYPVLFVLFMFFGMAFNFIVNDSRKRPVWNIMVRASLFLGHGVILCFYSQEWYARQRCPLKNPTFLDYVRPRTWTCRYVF

Rattus norvegicus [3] = assay: The compound at a dose of 50 mg/kg is evaluated for percent change in High Density Lipoprotein (HDl) level in chronic cholesterol fed rat screen; type: functional
Summary of the method: (§1)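 Chronic model: rats fed the high-fat, high-cholesterol diet for 14 days. In the second week, 50 mg/kg given daily by gavage in carboxymethylcellulose/Tween-20 aqueous vehicle. Plasma HDL and non-HDL cholesterol expressed as % change versus control. Body-weight gain monitored. ANOVA with Fisher's multiple range test, p<0.05.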

Rattus norvegicus [4] = assay: The compound at a dose of 50 mg/kg is evaluated for percent change in NON-High Density Lipoprotein level in chronic cholesterol fed rat screen; type: functional; summary of the method: as §1
[5] = target: Sterol O-acyltransferase 1 (Oryctolagus cuniculus); assay: In vitro inhibition of rabbit intestinal acyl coenzyme A:cholesterol acyltransferase using [1-14C]oleolyl-CoA

CC(C)c1cccc(C(C)C)c1NC(=O)NCC(NCc1ccc(CN(C)C)cc1)c1ccccc1 (single isomer, unassigned; (-)) gave a Change (Rattus norvegicus [1]) of -57% and an IC50 [2] of 170 nM.

Compound CC(C)c1cccc(C(C)C)c1NC(=O)NCC(NCc1ccccc1O)c1ccccc1 (single isomer, unassigned; (-)) has a Change (Rattus norvegicus [3]) of 40%, a Change (Rattus norvegicus [4]) of 3% and an IC50 [5] of 120 nM. For the same compound, the Change (Rattus norvegicus [1]) was -50%.

Reference: ChEMBL document CHEMBL1127542, “Inhibitors of acyl-CoA:cholesterol O-acyl transferase (ACAT) as hypocholesterolemic agents. 8. Incorporation of amide or amine functionalities into a series of disubstituted ureas and carbamates. Effects on ACAT inhibition in vitro and efficacy in vivo” (J Med Chem, 1994)
